Bioassay records (PubChem BioAssay)
CHRM1 agonist: activates human CHRM1 receptor; P11229; CHO-K1 hM1, Fluo-8 calcium fluorescence, agonist mode; 0% DMSO, 100% acetylcholine EC100; activation, % at 3 µM; 0.33% of 360,000 active;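 active = activation above the run's mean compound activation plus 3 SD, cut at about 16% in these data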;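 also: peak over basal fluorescence ratio within a 140 s kinetic read after compound addition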
Target sequence (P11229 whole entry, looked up): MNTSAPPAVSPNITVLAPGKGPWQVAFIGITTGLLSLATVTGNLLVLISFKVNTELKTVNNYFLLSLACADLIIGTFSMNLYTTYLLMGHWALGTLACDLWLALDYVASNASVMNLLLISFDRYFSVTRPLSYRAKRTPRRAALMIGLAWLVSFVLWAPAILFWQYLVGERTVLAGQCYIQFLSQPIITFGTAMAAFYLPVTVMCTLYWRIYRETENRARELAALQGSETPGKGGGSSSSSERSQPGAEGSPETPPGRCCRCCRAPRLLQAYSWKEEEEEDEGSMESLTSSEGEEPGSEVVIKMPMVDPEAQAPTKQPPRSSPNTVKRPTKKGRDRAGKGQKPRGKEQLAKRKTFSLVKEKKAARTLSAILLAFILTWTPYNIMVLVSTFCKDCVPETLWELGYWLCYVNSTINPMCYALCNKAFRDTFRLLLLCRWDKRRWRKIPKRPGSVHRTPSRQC
M1 antag: blocks human M1 muscarinic receptor; P11229; CHO-K1 hM1, Fluo-8 calcium fluorescence, ACh EC80 antagonist; inhibition, % at 3 µM; 1.3% of 360,000 active; AID 588852;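 active = percent inhibition above its own plate's cutoff, namely the mean of that plate's compound wells plus 3 SD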;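 also: peak over basal fluorescence ratio during 140 s after agonist addition; 0% = ACh EC80 plus DMSO and 100% = DMSO alone without agonist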
M1 PAM: human CHRM1 positive allosteric modulation. CHO-K1 hM1, Fluo-8 calcium fluorescence, ACh EC20; 0% = ACh EC20, 100% = maximal ACh. activation, % at 3 µM. 0.088% of 360,000 active. AID 588819; in the data active = activation above about 19%, passing the limit was not always enough
CHRM5 agonist: agonists of human muscarinic M5 receptor (CHRM5). CHO-K1 hM5 cells, Fluo-8 calcium fluorescence; 0% DMSO wells, 100% maximal acetylcholine response. activation, % at 3 µM. 0.19% of 360,000 active. AID 624037;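 active = activation above the run's mean over test compounds plus 3 SD, cut at about 23% in these data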;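 also: signal is peak over basal fluorescence ratio across the kinetic read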
CHRM5 antagonist: blocks acetylcholine activation of human M5 receptor; 0.59% of 360,000 active; inhibition, % at 3 µM; CHO-hM5 cells, Fluo-8 calcium fluorescence, ACh EC80; AID 624040; P08912;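 active = inhibition above a per-plate cutoff, the mean of that plate's test compounds plus 3 SD, cut at about 27% in these data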;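 also: 0% = acetylcholine EC80 with DMSO and 100% = DMSO without agonist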
CHRM5 PAM: CHRM5 positive allosteric modulation | CHO-K1 hM5, Fluo-8 calcium, ACh EC20 PAM; 0% = ACh EC20, 100% = ACh EC100 | 0.3% of 360,000 active | activation, % at 3 µM | P08912 | AID 624038;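 active = activation above the run cutoff, the mean activation of all test compounds plus 3 SD, cut at about 18% in these data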
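Test system: CHO-K1 hM5 cells / Doses: single-point, 3 µM nominal / Times: Post-acetylcholine fluorescence recording 140 s / Technique: Fluo-8 calcium fluorescence / Measure: Max/basal fluorescence ratio as % of EC20–EC100 ACh window / Benchmarks: low control EC20 acetylcholine (0%), high control EC100 acetylcholine (100%) / Replicates: one well per compound, no replicates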
The depositor's hits bear a star; nt = no result shown. Rows were chosen to be rich in hits. Some 2.2% of all compounds tested hit in one or more screens of this group.

SMILES	CHRM1 agonist	M1 antag	M1 PAM	CHRM5 agonist	CHRM5 antagonist	CHRM5 PAM
CN(C(=O)c1ccc(S(=O)(=O)N2CCCCC2)cc1)C1CCS(=O)(=O)C1 (stereo unspecified)	-2	-12	9	-2	-11	9
NC(=O)c1oc2ccccc2c1NC(=O)c1ccc(F)cc1	-6	62*	-30	1	8	-12
CCCOc1ccc(C(=O)NNC(=S)NC(=O)c2ccco2)cc1	67*	17	-18	60*	31*	-29
Cn1cc(CN2CCC(C(=O)NC(c3ccc(F)cc3)c3ccc4ccccc4n3)CC2)c2ccccc21 (stereo unspecified)	-4	16	-10	1	6	-5
Cc1csc(NC(=O)[C@@H]2CCCN2C(=O)c2cccs2)n1	-2	-17	13	-1	-3	-5
C(=C\c1ccccc1)/CN1CCN(C(c2ccccc2)c2nnnn2C2CCCC2)CC1 (stereo unspecified)	-5	54*	-23	-8	44*	-22
Cc1cccc(CSC2=NCCN2S(=O)(=O)c2ccc(F)cc2)c1	-2	39*	-16	-6	-1	-9
Cc1ccc(SC(=O)c2c([N+](=O)[O-])c(C)nn2C)cc1	-9	62*	-27	-19	17	-30
Cc1ccc(C)c(-c2nnc(NC(=O)Cc3ccc(F)cc3)o2)c1	-3	2	-1	-4	6	-5
CCN(CC)CCOC(=O)C(Cc1ccco1)Cc1cccc2ccccc12 (stereo unspecified)	-5	59*	-25	-16	28*	-27
COc1cccc(CN(C)C(=O)c2cc(-c3ccc(OC)c(OC)c3)nc3ccccc23)c1	-2	29	-3	-3	28*	-13
CCCCN1/C(=C/c2cccc[n+]2C)Sc2cc(NC(C)=O)ccc21	-7	-8	8	-3	14	-2
Clc1ccc(C2=CSC3=NCCN23)cc1Cl	-6	17*	-21	-11	16	-10
CCCCN(C)c1c(C)nc2ccc(C(=O)NCCOc3ccc(OC)cc3)cn12	-1	39*	-20	0	29*	-24
O=C(c1cccc(Cl)c1)N1CCCC(C(=O)N2CCCCCC2)C1 (stereo unspecified)	-7	14	-19	-6	6	-5
Nc1ccc(S(=O)(=O)Nc2nc(-c3ccccc3)cc(-c3ccccc3O)n2)cc1	20*	-13	2	3	-2	-1
O=C(NCC1CCCO1)c1cc2c([nH]c3ccccc32)c(-c2cccc(Cl)c2)n1 (stereo unspecified)	-2	35*	-24	2	13	-20
COc1cccc(CNC(=O)CCNC(=O)c2ccccc2OC)c1	0	-16	18	-3	-11	4
Cc1cc(NC(=O)Nc2ccc(Cl)c(Cl)c2)n(-c2ccccc2)n1	2	9	-5	4	17	-16
COc1ccccc1NS(=O)(=O)c1cccc(NC(=O)Nc2ccc(Cl)cc2)c1	3	44*	-21	7	66*	-20
CCOC(=O)C1CCCN(CCC(=O)Nc2cccc(Cl)c2C)C1 (stereo unspecified)	22*	24	-16	-17	3	-4
NC(=O)c1ccnc2c(O)cccc12	-4	-5	11	1	-1	-2
Cc1ccc(S(=O)(=O)NC2=NCN(C3CCN(Cc4ccccc4)CC3)CN2)cc1	-5	29*	-16	-8	1	-3
CCC1(C(=O)OC)NC(c2ccco2)C2C(=O)N(c3ccc(F)cc3)C(=O)C21 (stereo unspecified)	-5	7	-3	0	1	6
CC1CCCCN1C(=O)c1cccc(NC(=O)c2ccccc2)c1 (stereo unspecified)	-3	1	-2	0	-8	6
SMILES	CHRM1 agonist	M1 antag	M1 PAM	CHRM5 agonist	CHRM5 antagonist	CHRM5 PAM
Cc1cc(OCC(=O)Nc2ccncc2)cc(C)c1Cl	2	30*	-13	8	22	-20
COCCNC(=O)c1ccc(-n2c(SCc3ccncc3)nc3ccccc3c2=O)cc1	-3	-3	4	-3	6	-2
CC1CCN(CCc2nc3cc(NC(=O)C(C)C)ccc3n2C)CC1	-11	88*	-32	-7	69*	-17
CC(C)OC(=O)Nc1ccc2c(c1)N(C(=O)N1CCN(C)CC1)c1ccccc1CC2	2	78*	-23	-18	46*	-29
COc1ccccc1N1CCN(Cc2cn[nH]c2-c2ccc(F)cc2)CC1	44*	-19	16	40*	7	-8
CCCCCCCN1C(N(C)C)=NC[C@@H]1Cc1ccccc1	-12	29	-27	-11	9	-2
CC(=O)NS(=O)(=O)c1ccc(NC(=O)CC23CC4CC(CC(Br)(C4)C2)C3)cc1	-4	-5	7	-1	14	1
CC(C)C(O)(C#CCN1CCCCC1)c1ccccc1 (stereo unspecified)	-9	99*	-24	-6	98*	-15
CCOCC(=O)Nc1ccc2c(c1)N(S(=O)(=O)c1cccs1)CCC2	-2	5	0	4	-3	-2
Cc1ccc(NS(=O)(=O)c2ccc(C(=O)N3CCCC(C(F)(F)F)C3)cc2)cc1 (stereo unspecified)	45*	17	-6	54*	13	-12
CN1CCN(c2nnc(-c3ccccc3)c(-c3ccccc3)n2)CC1	-9	39*	-20	-12	8	-4
CCC(C)NC(=O)C1CCCN(c2nc(C)cc(OC)n2)C1 (stereo unspecified)	-6	-6	4	-7	-17	20*
CC(C)Cc1nnc(NC(=O)CCC(=O)N2CCN(c3ccc(Cl)cc3)CC2)s1	0	-11	13	-1	-19	12
Cc1ccc2c(C(=O)CN3CCCCC3)c(C)[nH]c2c1	3	-6	8	-5	2	2
